{"data": "Published values gathered from unrelated publications", "target": "Ephrin type-B receptor 3 (EPHB3, Homo sapiens, UniProt P54753)", "One construct used (P54753 34-998)": "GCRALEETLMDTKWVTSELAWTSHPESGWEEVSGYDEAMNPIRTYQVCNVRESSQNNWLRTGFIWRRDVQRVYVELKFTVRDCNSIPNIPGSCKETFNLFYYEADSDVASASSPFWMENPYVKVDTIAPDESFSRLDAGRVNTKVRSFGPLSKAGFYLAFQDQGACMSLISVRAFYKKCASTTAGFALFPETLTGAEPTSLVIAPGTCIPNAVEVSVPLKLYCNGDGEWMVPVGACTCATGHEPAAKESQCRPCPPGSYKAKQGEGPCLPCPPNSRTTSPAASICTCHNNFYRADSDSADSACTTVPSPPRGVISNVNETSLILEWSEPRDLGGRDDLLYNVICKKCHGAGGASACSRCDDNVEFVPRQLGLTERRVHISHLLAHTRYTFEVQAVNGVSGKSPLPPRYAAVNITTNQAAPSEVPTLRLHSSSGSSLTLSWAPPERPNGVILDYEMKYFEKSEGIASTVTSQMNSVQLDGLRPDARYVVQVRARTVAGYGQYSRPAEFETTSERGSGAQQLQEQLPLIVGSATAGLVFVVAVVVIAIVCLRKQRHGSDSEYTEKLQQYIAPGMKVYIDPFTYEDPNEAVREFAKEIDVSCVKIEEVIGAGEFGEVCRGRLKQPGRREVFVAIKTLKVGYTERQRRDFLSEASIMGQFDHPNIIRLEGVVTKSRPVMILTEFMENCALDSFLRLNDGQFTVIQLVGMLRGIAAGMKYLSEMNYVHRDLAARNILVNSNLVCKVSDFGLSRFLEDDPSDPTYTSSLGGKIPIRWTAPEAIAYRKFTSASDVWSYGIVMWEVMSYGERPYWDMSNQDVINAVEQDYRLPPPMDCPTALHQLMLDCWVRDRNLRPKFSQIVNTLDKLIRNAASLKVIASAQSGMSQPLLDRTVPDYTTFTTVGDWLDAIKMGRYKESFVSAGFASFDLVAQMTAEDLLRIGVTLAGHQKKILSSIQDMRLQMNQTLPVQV"}
{"SMILES": "C[C@@H](c1ccc(-n2cnc3c(N)ncnc32)cc1)N1CCc2nn(C)c(Cc3ccccc3)c2C1=O", "assay": "binding, competition with immobilised ligand", "setting": "0.1 µM", "remaining binding": "90%"}
{"SMILES": "CNC(=O)[C@@H]1CC[C@@H](n2c(-c3ccc4cnccc4c3)nc3ccc(C(=O)NCc4cccc(C(N)=O)c4)cc32)C1", "assay": "binding, competition with immobilised ligand", "setting": "1 µM", "remaining binding": "100%"}
{"SMILES": "C=CC(=O)N1CCC(C(=O)NCC(=O)N2CCN(c3nc(-c4cnc(N)nc4C(F)F)nc(N4CCOCC4)n3)CC2)CC1", "assay": "binding, competition with immobilised ligand", "setting": "1 µM", "remaining binding": "98%"}
{"SMILES": "O=C(NCCCN1CCOCC1)c1ccc(Nc2ncc(Cl)c(-c3ccc(Cl)s3)n2)cc1", "assay": "binding, competition with immobilised ligand", "setting": "1 µM", "remaining binding": "95%"}
{"SMILES": "Cc1cnn2ncc(-c3ccnc(N(C)C)n3)c2c1", "assay": "binding", "setting": "1 µM", "remaining binding": "100%"}
{"SMILES": "O=S(=O)(NC1CCC(c2cc(F)ccc2F)(S(=O)(=O)c2ccc(Cl)cc2)CC1)C(F)(F)F (centres unmarked)", "assay": "cell-free assay, competition with immobilised ligand", "setting": "1 µM", "remaining binding": "100%"}
{"SMILES": "CN(CCCC(F)(F)F)c1nccc(-c2cnn3ncccc23)n1", "assay": "binding", "setting": "1 µM", "remaining binding": "87%"}
{"SMILES": "CCS(=O)(=O)c1cc2cc(C[C@@](O)(CC(C)(C)c3ccc(F)cc3C(N)=O)C(F)(F)F)[nH]c2cn1", "assay": "cell-free assay, competition with immobilised ligand", "setting": "1 µM", "remaining binding": "92%"}
{"SMILES": "CN(C)c1ncc(F)c(-c2cnn3ncccc23)n1", "assay": "binding", "setting": "1 µM", "remaining binding": "76%"}
{"SMILES": "Cc1c(C(=O)O)cc(-c2ccc(C3CCNCC3)cc2)c2ccc(-c3ccc(C(F)(F)F)cc3)cc12", "assay": "cell-free assay, competition with immobilised ligand", "setting": "1 µM", "remaining binding": "100%"}
{"SMILES": "N[C@@H]1CCN(c2nccc(-c3cnn4ncccc34)n2)C1", "assay": "binding", "setting": "1 µM", "remaining binding": "100%"}
{"SMILES": "O=C(NCC1CCOCC1)c1n[nH]cc1NC(=O)c1c(F)cccc1F", "assay": "binding, competition with immobilised ligand", "setting": "1 µM", "remaining binding": "100%"}
{"SMILES": "O=C(c1ccc(Nc2ncc(Cl)c(-c3ccc(Cl)s3)n2)cc1)N1CCC(N2CCCC2)CC1", "assay": "binding, competition with immobilised ligand", "setting": "1 µM", "remaining binding": "88%"}
{"SMILES": "O=C1NC(c2ccccn2)Sc2ccccc21 (centres unmarked)", "assay": "cell-free assay, competition with immobilised ligand", "setting": "1 µM", "remaining binding": "80%"}
{"SMILES": "C[C@H]1CCN(c2nccc(-c3cnn4ncccc34)n2)C1", "assay": "binding", "setting": "1 µM", "remaining binding": "100%"}
{"SMILES": "COc1ccc2c(c1)O[C@@H](c1ccc(OC)c(OC)c1)C[C@H]2NC(=O)C1(c2ccc3c(c2)OC(F)(F)O3)CC1", "assay": "cell-free assay, competition with immobilised ligand", "setting": "1 µM", "remaining binding": "90%"}
{"SMILES": "Nc1ncc2c(n1)-c1c([nH]c3ccc(C#CC4CC4)cc13)CCCC2", "assay": "binding, competition with immobilised ligand", "setting": "1 µM", "remaining binding": "100%"}
{"SMILES": "O=C(NCCCC1CCCCC1)c1ccc(CNC(=O)c2cnn(-c3ccccc3)c2C(F)(F)F)cc1", "assay": "cell-free assay, competition with immobilised ligand", "setting": "0.1 µM", "remaining binding": "79%"}
{"SMILES": "F[C@@H]1CCN(c2nccc(-c3cnn4ncccc34)n2)C1", "assay": "binding", "setting": "1 µM", "remaining binding": "77%"}
{"SMILES": "COc1cnc(Nc2cccc(S(N)(=O)=O)c2)nc1N1CCN(c2ccccc2)CC1", "assay": "binding, competition with immobilised ligand", "setting": "1 µM", "remaining binding": "100%"}
